# ChEMBL document CHEMBL1158067, “Phenolic glycosides with antioxidant activity from the stem bark of Populus davidiana” (J Nat Prod, 2006)
# Test: ABTS radical scavenging activity assessed as Trolox equivalent antioxidant capacity index
# Format: physicochemical
# Procedure, shortened: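 ABTS radical cation generated from 7 mM ABTS in water plus potassium persulfate (final 2.45 mM), held in the dark at room temperature for 16 h, then diluted with water to A734 0.700 ± 0.020. Diluted radical mixed with compound or Trolox standard in MeOH (final 0–20 µM), kept at ambient temperature. A734 read exactly 6 min after mixing, solvent blanks included. Compounds were dosed to give 10–80% inhibition. Percent absorbance decrease was plotted against concentration and referenced to Trolox.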
row,Activity,SMILES
1,0.8,Cc1cc(C(C)(C)C)c(O)c(C(C)(C)C)c1 [BUTYLATED HYDROXYTOLUENE]
2,1.98,O=C(O)/C=C/c1ccc(O)c(O)c1 [CAFFEIC ACID]
3,1.27,O=C(/C=C/c1ccc(O)cc1)O[C@H]1[C@H](OC2CCCCC2O)O[C@H](CO)[C@@H](O)[C@@H]1O (some centres not stated) [GRANDIDENTATIN]
4,2.07,O=C(/C=C/c1ccc(O)cc1)OCc1cc(O)ccc1O[C@@H]1O[C@H](CO)[C@@H](O)[C@H](O)[C@H]1O [POPULOSIDE A]
5,1.13,O=C(/C=C/c1ccc(O)cc1)OCc1ccccc1O[C@@H]1O[C@H](CO)[C@@H](O)[C@H](O)[C@H]1O [POPULOSIDE B]
6,1.55,COc1cc(/C=C/C(=O)OCc2ccccc2O[C@@H]2O[C@H](CO)[C@@H](O)[C@H](O)[C@H]2O)ccc1O [POPULOSIDE C]
7,1.67,O=C(/C=C/c1ccc(O)c(O)c1)OCc1ccccc1O[C@@H]1O[C@H](CO)[C@@H](O)[C@H](O)[C@H]1O [POPULOSIDE]
8,0.21,OCc1ccccc1O[C@@H]1O[C@H](CO)[C@@H](O)[C@H](O)[C@H]1O [SALICIN]
9,1.01,O=C(OCc1cc(O)ccc1O[C@@H]1O[C@H](CO)[C@@H](O)[C@H](O)[C@H]1O)c1ccccc1 [SALIREPOSIDE]
10,0.12,O=C(O[C@H]1[C@H](Oc2ccccc2COC(=O)C2(O)C=CCCC2=O)O[C@H](CO)[C@@H](O)[C@@H]1O)c1ccccc1 (some centres not stated) [TREMULACIN]
11,0.24,O=C(O[C@H]1[C@H](Oc2ccccc2CO)O[C@H](CO)[C@@H](O)[C@@H]1O)c1ccccc1 [TREMULDIN]

row,SMILES,Activity
1,O=C(/C=C/c1ccc(O)cc1)O[C@@H]1O[C@H](CO)[C@@H](O)[C@H](O)[C@H]1O,0.78
